# From PubChem BioAssay
# Ba/F3 V617F tox: reduced viability of JAK2V617F-dependent Ba/F3 cells, primary screen, JAK2V617F inhibitor project, cell-based, Ba/F3 EpoR-JAK2V617F, luminescence. ATP luminescence. inhibition, % at 5.6 µM. actives 1.1% (n = 220,000);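 active means inhibition above the campaign mean plus 3 SD over all tested compounds, cut at about 24% in these data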;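 further: cytokine-independent growth of Ba/F3 cells driven by EpoR plus mutant JAK2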
# APP 5UTR inh: inhibitors of APP translation via 5'UTR reporter, primary screen, APP 5'UTR luciferase, SH-SY5Y cells; inhibition, % at 2 µM; AID 1285, 2008; SH-SY5Y APP 5'UTR-luciferase reporter, luminescence; actives 0.82% (n = 190,000);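 active means inhibition above a set limit, derived from the sample mean plus 3 SD, cut at about 45% in these data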
# MT stabilize HCS: microtubule stabilizers in HeLa cells, primary screen, imaging, high-content imaging. HeLa tubulin immunostaining HCS, 24 h; share of cells brighter than vehicle mean+2SD. actives 0.83% (n = 200,000). % tubulin-high responders, % at 10 µM;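 active means plate Z-score above 3 for both tubulin-high and condensed-nucleus cell shares, with cell loss under 80%, at 10 µM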;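 further: anti alpha tubulin signal scored within the nucleus-defined area of each cell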
# BaF3 parental: parental Ba/F3 cell viability inhibition, counter-screen for JAK2V617F inhibitor project, murine pro-B, CellTiter-Glo luminescence | CellTiter-Glo ATP luminescence | inhibition, % at 5.6 µM | actives 1.1% (n = 220,000);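 active means inhibition above a per-campaign cutoff, the mean inhibition of all tested compounds plus 3 SD, cut at about 27% in these data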
# IEC-6 cytotox: cytotoxicity in IEC-6 intestinal epithelial cells, primary screen, cytotoxicity control for KLF5 inhibitor project, cell-based, luminescence. inhibition, % at 5 µM. actives 0.78% (n = 290,000). IEC-6 cytotoxicity, luminescence viability; in the data active means inhibition above about 22%
# b-catenin transl: modulators of beta-catenin nuclear translocation, primary screen, imaging, HeLa cells, immunofluorescence, high-content | nuclear translocation activity, % at 5 µM | actives 0.3% (n = 190,000);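 active means nuclear translocation activity above 50% at 5 µM, with a well cell count of 50 or more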;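 further: per-cell ratio of nuclear to cytoplasmic median beta-catenin stain intensity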
#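 Assay system: human HeLa cells, native beta-catenin; doses: 5 µM primary, 0.02–20 µM confirmation; incubation: compound treatment 24 h, 37°C, 5% CO2; technique: fluorescence imaging of beta-catenin antibody stain plus DAPI; measure: % activation, nuclear-to-cytoplasmic median beta-catenin signal ratio per cell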
# Numbers stand for hits; - = inactive; . = no result given. Compounds with a hit are over-represented: about 2.2% of the library has one in this group of screens.
SMILES,Ba/F3 V617F tox,APP 5UTR inh,MT stabilize HCS,BaF3 parental,IEC-6 cytotox,b-catenin transl
Cc1ccc(NC(=O)c2cc(N3CCOCC3)nc3ccccc23)cc1,-,-,24,-,-,-
CSc1ccccc1NC(=O)CSCc1ccc(C)cc1,-,-,30,-,-,-
COc1ccccc1N1CCN(C(=S)Nc2cccc(C)c2)CC1,-,-,8.7,-,-,-
CCOc1ccccc1/C=N/NC(=O)c1cccc(S(=O)(=O)N2CCOCC2)c1,-,-,-,-,-,-
CC(C)(C)c1ccc(OCCNCc2ccccc2)cc1,.,.,.,.,-,.
COCCNC(=S)Nc1cc(OC)c(OC)cc1C#N,-,-,-,-,-,-
Nc1oc2ccccc2c(=O)c1-c1ccc2c(c1)OCO2,.,.,.,.,-,.
N#C/C(=C/c1ccc(N2CCOCC2)o1)c1ccc(Cl)cc1,47,-,48,56,-,-
CC1Cc2ccccc2N1C(=O)CSc1nnc(N)s1 (centres undefined),.,.,.,.,-,.
O=C1c2ccccc2N2C(=O)c3ccccc3[C@H]2N1c1ccccc1,-,-,-,-,-,.
CCCN(CCC)C(=O)C1CCN(c2cc(C)nc3c(-c4ccc(OC)c(OC)c4)c(C)nn23)CC1,-,-,-,40,-,-
CC(=O)N(Cc1ccc(F)cc1)C1=C(NCCc2ccccc2)C(=O)c2ccccc2C1=O,-,-,-,-,54,.
CC1CCc2cc(F)ccc2N1C(=O)c1ccc2c(c1)OCO2 (centres undefined),32,-,-,36,-,.
O=C(c1ccc(CS(=O)Cc2ccccc2Cl)o1)N1CCN(c2ccccn2)CC1 (centres undefined),.,.,.,.,-,.
COc1ccc(-c2cc(C(F)F)n3ncc(C(=O)N4CCc5ccccc54)c3n2)cc1,-,86.9,25.6,-,-,-
CCC(=O)c1ccc(OCC(=O)NC2(C#N)CCCCC2)cc1,-,-,-,-,-,-
Cc1cccc(N2CCN(C(=O)c3ccncc3)CC2)c1C,-,-,45,-,-,.
OCCN1CCN(Cc2cc(Cl)c3cccnc3c2O)CC1,-,-,-,-,-,.
C=CCNc1nc(-c2ccccc2)c(C(=O)OCC)cc1C#N,-,-,33,-,-,-
C=CCNC(=O)c1onc(CSc2ccc(Cl)cc2)c1C(=O)O,49,-,-,35,-,-
Nc1ccccc1-c1nc2ccccc2[nH]c1=O,.,.,.,.,-,.
COc1ccc(C2=NCC(CSc3nnc(-c4ccc5c(c4)OCO5)o3)S2)cc1 (centres undefined),-,-,-,51,-,-
O=C(/C=C/c1ccccc1[N+](=O)[O-])c1ccccc1Br,-,-,29,-,-,-
CCc1ccc(-c2nnn(CCC(=O)OC)n2)cc1,-,48,-,-,-,-
S=C(Nc1ccccc1)N1CCN(Cc2ccccc2)CC1,-,.,.,39,-,-
SMILES,Ba/F3 V617F tox,APP 5UTR inh,MT stabilize HCS,BaF3 parental,IEC-6 cytotox,b-catenin transl
O=C(c1ccc(Cl)c(S(=O)(=O)NCc2ccco2)c1)N1CCN(c2ccccc2F)CC1,-,-,41,-,-,.
COc1ccccc1N1CCN(Cc2cc(Br)c(O)c3ncccc23)CC1,98.0,-,-,85.7,-,.
Cc1nc(N2CCN(C(=O)c3ccco3)CC2)c2oc3ccccc3c2n1,.,.,.,.,.,-
O=C1/C(=C\c2ccc3ccccc3c2)CCCc2ccccc21,-,-,30.1,-,-,50.0
C=C(C)COc1ccc(-c2[nH]ncc2-c2ccc(OC)cc2)c(O)c1,-,.,.,-,-,-
O=C(NN1C(=O)c2ccccc2C1=O)c1ccc2c(c1)C(=O)N(CC1CCCO1)C2=O (centres undefined),-,.,.,-,-,-
COc1ccc(-c2c[n+](CC(=O)N3c4ccccc4Sc4ccccc43)c3n2CCC3)cc1,-,.,.,-,-,-
CC(C)(C)n1ncc2c(=O)n(CC(=O)NCc3ccc(F)cc3)cnc21,-,-,47.0,-,-,-
CC(=O)N1N=C(c2cccc([N+](=O)[O-])c2)OC1c1cccc(Br)c1 (centres undefined),-,-,24.1,-,-,65.6
